Source: PubChem BioAssay
KCNQ1 act = potentiators or activators of KCNQ1 channel, primary screen, cell-based, thallium flux, high-throughput. Potassium voltage-gated channel subfamily KQT member 1 (Homo sapiens), P51787. actives 0.35% (n = 310,000). CHO-K1 KCNQ1, thallium flux FluxOR fluorescence; stronger effect = higher value. B-score at 10 µM;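 active means fluorescence ratio B-score, a plate-corrected score, at least three library SD, with initial intensity B-score within 5 SD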
Target sequence (P51787 whole entry, looked up): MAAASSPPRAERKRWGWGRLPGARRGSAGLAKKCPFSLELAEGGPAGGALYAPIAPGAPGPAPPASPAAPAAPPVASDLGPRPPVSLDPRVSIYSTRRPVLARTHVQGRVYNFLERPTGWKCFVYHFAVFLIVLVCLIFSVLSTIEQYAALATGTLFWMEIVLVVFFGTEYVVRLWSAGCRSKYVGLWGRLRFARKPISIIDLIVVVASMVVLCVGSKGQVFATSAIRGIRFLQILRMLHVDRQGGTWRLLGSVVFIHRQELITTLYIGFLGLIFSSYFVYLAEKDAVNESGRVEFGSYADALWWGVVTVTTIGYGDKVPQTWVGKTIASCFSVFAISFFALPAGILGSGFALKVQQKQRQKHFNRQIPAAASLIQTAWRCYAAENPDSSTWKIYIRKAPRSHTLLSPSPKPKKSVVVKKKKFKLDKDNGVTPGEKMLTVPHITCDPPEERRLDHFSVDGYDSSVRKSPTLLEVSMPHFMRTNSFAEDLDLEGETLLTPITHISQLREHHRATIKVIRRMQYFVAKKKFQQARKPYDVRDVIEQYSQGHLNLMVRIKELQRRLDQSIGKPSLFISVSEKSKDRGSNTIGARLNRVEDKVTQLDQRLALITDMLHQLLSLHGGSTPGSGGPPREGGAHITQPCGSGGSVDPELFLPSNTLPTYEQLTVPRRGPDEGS
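Test system: CHO-K1 cells stably expressing KCNQ1 / Medium: assay buffer / Also added: depolarizing K+/Tl+ stimulus, K2SO4 and Tl2SO4 each 12.5 mM in 5x stock / Incubation: 90 min dye loading and 20 min compound exposure, both at room temperature / Signal: thallium influx via FluxOR fluorescence, kinetic imaging / Evaluation: B score of baseline-normalized fluorescence ratio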
KCNQ1 block = inhibitors of human KCNQ1 channel, primary screen, cell-based, thallium flux, high-throughput. Potassium voltage-gated channel subfamily KQT member 1 (Homo sapiens), P51787. CHO-K1 KCNQ1, FluxOR thallium flux fluorescence; stronger effect = higher value. B-score at 10 µM. actives 1.3% (n = 310,000). AID 2642, 2010;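 active means compounds whose thallium flux B-score, printed positive for inhibition, exceeds three library SD while starting fluorescence stays within three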;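 further: channel opened by potassium depolarization with thallium stimulus after 20 min compound exposure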
hERG protect = hERG rescue from dofetilide block, primary screen, cell-based, CHO-hERG, FluxOR thallium flux, dofetilide IC70 | Voltage-gated inwardly rectifying potassium channel KCNH2 (Homo sapiens), Q12809 | dofetilide IC70 present | activation (rescue from dofetilide block), less the hit threshold, % at 10 µM | actives 0.51% (n = 310,000);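 active means activation above the mean of controls blocked by dofetilide plus 5 SD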;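 further: thallium influx through hERG after potassium depolarization seen as dye fluorescence rise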
KCNK9 inh = KCNK9 potassium channel inhibitors, primary screen, HEK293 cells, thallium flux. Potassium channel subfamily K member 9 (Homo sapiens), Q9NPC2. FluxOR thallium flux fluorescence; stronger effect = lower value. B-score at 10 µM. actives 1.2% (n = 310,000);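 active means ratio B-score over 3 SD below the library mean, with starting fluorescence within 5 SD of its mean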;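 further: negative B-score means less thallium flux so channel inhibition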
KCNK3 block = human KCNK3 channel inhibitors, primary screen, CHO cells, FluxOR thallium flux, B-score. Potassium channel subfamily K member 3 (Homo sapiens), O14649. FluxOR fluorescence; stronger effect = lower value. B-score at 10 µM. actives 0.84% (n = 340,000). AID 602410, 2012;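 active means B-score under library mean minus 4 SD, starting fluorescence ratio at most library mean plus 5 SD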;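 further: more negative B-score means stronger inhibition of thallium flux through KCNK3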
KCNK9 inh conf = KCNK9 potassium channel inhibitors, confirmation, HEK293 cells, thallium flux, duplicate; shares compounds with KCNK9 inh; FluxOR thallium flux fluorescence; inhibition, % at 10 µM; actives 43% (n = 4,900); AID 492992, 2010;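 active means thallium signal inhibited by more than 5 SD of the compound-free buffer control wells, on both duplicate plates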;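 further: 0% = assay buffer control wells without compound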
Kir21 sel = mouse Kir2.1 channel inhibition, confirmation, selectivity assay for KCNK9 modulator project, cell-based, HEK293, thallium flux | shares compounds with KCNK9 inh | AID 492993, 2010 | inhibition, % at 10 µM | actives 4% (n = 4,900) | Kir2.1 cells, FluxOR thallium flux fluorescence;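 active means thallium signal drop more than 5 SD beyond the mean of the no-compound control wells, seen in both duplicate plates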;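 further: signal is fluorescence rise after thallium addition divided by baseline fluorescence; plate controls were assay buffer only for no effect and full block by chlorpromazine control for full effect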
KCNK9 uninduced = thallium flux in non-induced HEK293 cells, confirmation, counter-screen for KCNK9 inhibitor project, cell-based, second counter screen, non-induced KCNK9-HEK293 | shares compounds with KCNK9 inh | FluxOR thallium flux | inhibition, % at 10 µM | actives 40% (n = 4,900) | AID 492997, 2010;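 active means thallium signal drop beyond 5 SD of the untreated control mean, on both duplicate plates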;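 further: plate controls were buffer only IC0 wells for no effect and SID17386958 at its maximal inhibitory level for full effect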
Numbers without * were called inactive. In the library only some 3.1% were active in any assay of this set; here they are far more common.

Screening O=C(Cc1ccc(F)cc1)Nc1nnc(-c2ccc(F)cc2)o1 returned KCNQ1 act inactive, KCNQ1 block inactive, hERG protect -8, KCNK9 inh inactive and KCNK3 block inactive.
`CCOc1cc(C(=O)N/N=C/c2cn(-c3ccccc3)nc2-c2cc3ccccc3o2)cc(OCC)c1OCC` gave KCNK3 block inactive.
`Cn1cc(S(=O)(=O)N2CCN(c3ccccc3)CC2)c(=O)n(C)c1=O` gave KCNQ1 act inactive, KCNQ1 block inactive, hERG protect -7, KCNK9 inh inactive and KCNK3 block inactive.
For CCOc1cc(/C=C2/C(=N)N3C(=NC2=O)SN=C3S(C)(=O)=O)ccc1OS(=O)(=O)c1ccccc1 the results were KCNQ1 act inactive, KCNQ1 block inactive, hERG protect -25, KCNK9 inh inactive, KCNK3 block inactive, KCNK9 inh conf inactive, Kir21 sel inactive and KCNK9 uninduced inactive.
`Cc1cccc(NC(=S)NC(=O)c2ccc(-c3ccccc3)cc2)n1` gave KCNQ1 act inactive, KCNQ1 block inactive, hERG protect -10, KCNK9 inh -11*, KCNK3 block inactive, KCNK9 inh conf inactive, Kir21 sel inactive and KCNK9 uninduced inactive.
For O=C(Nc1cscc1S(=O)(=O)c1ccccc1)c1ccccc1Cl the results were KCNQ1 act inactive, KCNQ1 block inactive, hERG protect -3, KCNK9 inh -8.6*, KCNK3 block inactive, KCNK9 inh conf 41%*, Kir21 sel inactive and KCNK9 uninduced 34%*.
C[C@@H]1CC2OC(=O)[C@@]3(C)C(=O)CC[C@@](C)(C23)[C@@]1(O)CCc1ccoc1 (some centres undefined) was read as KCNQ1 act inactive, KCNQ1 block inactive, hERG protect -6, KCNK9 inh inactive and KCNK3 block inactive.
Screening COc1ccccc1CN(C)CC(=O)Nc1ccc(Cl)cc1F returned KCNQ1 act inactive, KCNQ1 block inactive, hERG protect -19, KCNK9 inh inactive and KCNK3 block inactive.
Screening CCn1c(=O)c2c(nc(SCC(=O)Nc3ccccc3)n2C)n(C)c1=O returned KCNQ1 act inactive, KCNQ1 block inactive, hERG protect -6, KCNK9 inh inactive and KCNK3 block inactive.
For COc1cccc(CN(C)C(c2ccccc2)c2ccccc2)c1OC the results were KCNQ1 act inactive, KCNQ1 block inactive, hERG protect -11, KCNK9 inh -8.2*, KCNK3 block inactive, KCNK9 inh conf inactive, Kir21 sel inactive and KCNK9 uninduced inactive.
`CCOC(=O)c1ccc(-n2c(C)nc3c(cnn3-c3ccccc3Cl)c2=O)cc1` gave KCNQ1 act inactive, KCNQ1 block inactive, hERG protect -17, KCNK9 inh inactive, KCNK3 block inactive, KCNK9 inh conf inactive, Kir21 sel inactive and KCNK9 uninduced inactive.
`O=C(NCc1ccccc1)c1ccc(S(=O)(=O)N2CCCC2)cc1` gave KCNQ1 act inactive, KCNQ1 block inactive, hERG protect -8, KCNK9 inh inactive and KCNK3 block inactive.
Cc1ccc(C(=O)Nc2cccc(C(F)(F)F)c2)cc1NC(=O)c1csc(-c2ccncc2)n1 was read as KCNQ1 act inactive, KCNQ1 block inactive, hERG protect -9, KCNK9 inh inactive and KCNK3 block inactive.
For CCC(=O)N(CCC1(c2ccccc2OC)CCOC(C(C)C)C1)Cc1ccco1 (centres undefined) the results were KCNQ1 act inactive, KCNQ1 block inactive, hERG protect -16, KCNK9 inh -14*, KCNK3 block inactive, KCNK9 inh conf 47%*, Kir21 sel inactive and KCNK9 uninduced 46%*.
Screening COc1cccc(CC2(CO)CCCN(Cc3ccc(OC)c(C)c3OC)C2)c1 (centres undefined) returned KCNQ1 act inactive, KCNQ1 block inactive, hERG protect -14, KCNK9 inh inactive, KCNK3 block inactive, KCNK9 inh conf inactive, Kir21 sel inactive and KCNK9 uninduced inactive.
Screening COc1ccc(N2C(=O)CSC23C(=O)N2c4c(cccc43)C(C)=CC2(C)C)cc1 (centres undefined) returned KCNQ1 act inactive, KCNQ1 block inactive, hERG protect -12, KCNK9 inh -8.6*, KCNK3 block inactive, KCNK9 inh conf inactive, Kir21 sel inactive and KCNK9 uninduced 46%*.
Cc1ccc(NC(=O)c2ccc(OC(=O)COc3cccc(Cl)c3)cc2)cc1 was read as KCNQ1 act inactive, KCNQ1 block inactive, hERG protect -8, KCNK9 inh inactive and KCNK3 block inactive.
Screening CC(C)N1C(=O)C(Cc2nc3ccccc3c(=O)n2-c2ccccc2)c2ccccc21 (centres undefined) returned KCNQ1 act inactive, KCNQ1 block inactive, hERG protect -6, KCNK9 inh inactive, KCNK3 block inactive, KCNK9 inh conf inactive, Kir21 sel inactive and KCNK9 uninduced inactive.
Screening CC(NC(=O)c1cc2cc(Br)ccc2oc1=N)c1ccccc1 (centres undefined) returned KCNQ1 act inactive, KCNQ1 block inactive, hERG protect -16, KCNK9 inh inactive, KCNK3 block inactive, KCNK9 inh conf inactive, Kir21 sel inactive and KCNK9 uninduced inactive.
CCCCNC(=O)O/N=C(\N)CS(=O)(=O)C(C)(C)C was read as KCNQ1 act inactive, KCNQ1 block inactive, hERG protect -6, KCNK9 inh inactive and KCNK3 block inactive.
For O=C(Nc1cc(S(=O)(=O)N2CCCC2)ccc1Cl)c1cc(F)c(F)c(F)c1F the results were KCNK3 block inactive.
